# Results reported in ChEMBL document CHEMBL1932981, “Synthesis of novel 2, 5-dihydrofuran derivatives and evaluation of their anticancer activity” (Eur J Med Chem, 2012).
# Test system: not listed separately
# Test: Cytotoxicity against human QGY7701 cells after 24 hrs by MTT assay
# Format: functional, cell-based
# Settings: QGY7701, 24 h; call rule not given here
# Outline: (§1)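 Cell lines from the Navy Medical College, seeded at 8000 cells/well in 96-well plates. Compounds dissolved in DMSO (stock 10 g/L) and freshly diluted in medium. Dilutions were added in duplicate 24 h after seeding, with incubation continued at 37 °C. Viability read by MTT. IC50 taken as the concentration giving 50% growth inhibition, determined following NCCLS recommendations.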
row,Structure (SMILES),IC50
1,C=CC1=C(C(=O)N2CCN(c3cccc(Cl)c3Cl)CC2)C(c2ccc(OC)cc2)OC1 (stereo unspecified),4.96 µM
2,C=CC1=C(C(=O)NCc2ccc(Cl)cc2)C(c2ccc(OC)cc2)OC1 (stereo unspecified),> 100 µM
3,C=CC1=C(C(=O)NCCC)C(c2ccc(OC)cc2)OC1 (stereo unspecified),> 100 µM
4,C=CC1=C(C(=O)NCc2ccccc2)C(c2ccc(OC)cc2)OC1 (stereo unspecified),> 100 µM
5,C=CC1=C(C(=O)Nc2ccc(C)cc2)C(c2ccc(F)cc2)OC1 (stereo unspecified),59.2 µM
6,C=CC1=C(C(=O)NCCc2ccccc2F)C(c2ccc(OC)cc2)OC1 (stereo unspecified),> 100 µM
7,COc1cccc2c1C(=O)c1c(O)c3c(c(O)c1C2=O)C[C@@](O)(C(=O)CO)C[C@@H]3O[C@H]1C[C@H](N)[C@H](O)[C@H](C)O1 [DOXORUBICIN],8.65 µM
8,C=CC1=C(C(=O)NCc2ccccc2)C(c2ccc(F)cc2)OC1 (stereo unspecified),67.6 µM
9,C=CC1=C(C(=O)NC2CCCCC2)C(c2ccc(OC)cc2)OC1 (stereo unspecified),> 100 µM
10,C=CC1=C(C(=O)N2CCN(c3ccccc3OC)CC2)C(c2ccc(OC)cc2)OC1 (stereo unspecified),23.6 µM
11,C=CC1=C(C(=O)NCCC)C(c2ccc(OC)c(OC)c2)OC1 (stereo unspecified),> 100 µM
12,C=CC1=C(C(=O)NCCc2cccc(F)c2)C(c2ccc(OC)cc2)OC1 (stereo unspecified),> 100 µM
13,C=CC1=C(C(=O)Nc2ccc(C)cc2)C(c2ccc(OC)cc2)OC1 (stereo unspecified),> 100 µM
14,C=CC1=C(C(=O)O)C(c2ccc(Cl)c(Cl)c2)OC1 (stereo unspecified),> 100 µM
15,C=CC1=C(C(=O)NCc2ccc(C)cc2)C(c2ccc(F)cc2)OC1 (stereo unspecified),62.1 µM
16,C=CC1=C(C(=O)NCc2ccccc2F)C(c2ccc(F)cc2)OC1 (stereo unspecified),51.4 µM
17,C=CC1=C(C(=O)Nc2cccc(C)c2)C(c2ccc(F)cc2)OC1 (stereo unspecified),56.4 µM
18,C=CC1=C(C(=O)Nc2ccccc2OC)C(c2ccc(Cl)c(Cl)c2)OC1 (stereo unspecified),> 100 µM
19,C=CC1=C(C(=O)N2CCN(c3cccc(Cl)c3)CC2)C(c2ccc(OC)cc2)OC1 (stereo unspecified),> 100 µM

# Test system: A549
# Test: Cytotoxicity against human A549 cells after 24 hrs by MTT assay
# Format: functional, cell-based
# Settings: Homo sapiens, A549, 24 h; read-out: IC50
# Outline: as §1
row,Structure (SMILES),IC50
1,C=CC1=C(C(=O)N2CCN(c3cccc(Cl)c3Cl)CC2)C(c2ccc(OC)cc2)OC1 (stereo unspecified),8.86 µM
2,C=CC1=C(C(=O)NCc2ccc(Cl)cc2)C(c2ccc(OC)cc2)OC1 (stereo unspecified),> 100 µM
3,C=CC1=C(C(=O)NCCC)C(c2ccc(OC)cc2)OC1 (stereo unspecified),> 100 µM
4,C=CC1=C(C(=O)NCc2ccccc2)C(c2ccc(OC)cc2)OC1 (stereo unspecified),> 100 µM
5,C=CC1=C(C(=O)Nc2ccc(C)cc2)C(c2ccc(F)cc2)OC1 (stereo unspecified),> 100 µM
6,C=CC1=C(C(=O)NCCc2ccccc2F)C(c2ccc(OC)cc2)OC1 (stereo unspecified),> 100 µM
7,COc1cccc2c1C(=O)c1c(O)c3c(c(O)c1C2=O)C[C@@](O)(C(=O)CO)C[C@@H]3O[C@H]1C[C@H](N)[C@H](O)[C@H](C)O1 [DOXORUBICIN],6.61 µM
8,C=CC1=C(C(=O)NCc2ccccc2)C(c2ccc(F)cc2)OC1 (stereo unspecified),> 100 µM
9,C=CC1=C(C(=O)NC2CCCCC2)C(c2ccc(OC)cc2)OC1 (stereo unspecified),> 100 µM
10,C=CC1=C(C(=O)N2CCN(c3ccccc3OC)CC2)C(c2ccc(OC)cc2)OC1 (stereo unspecified),23 µM
11,C=CC1=C(C(=O)NCCC)C(c2ccc(OC)c(OC)c2)OC1 (stereo unspecified),> 100 µM
12,C=CC1=C(C(=O)NCCc2cccc(F)c2)C(c2ccc(OC)cc2)OC1 (stereo unspecified),> 100 µM
13,C=CC1=C(C(=O)Nc2ccc(C)cc2)C(c2ccc(OC)cc2)OC1 (stereo unspecified),> 100 µM
14,C=CC1=C(C(=O)O)C(c2ccc(Cl)c(Cl)c2)OC1 (stereo unspecified),> 100 µM
15,C=CC1=C(C(=O)NCc2ccc(C)cc2)C(c2ccc(F)cc2)OC1 (stereo unspecified),> 100 µM
16,C=CC1=C(C(=O)NCc2ccccc2F)C(c2ccc(F)cc2)OC1 (stereo unspecified),> 100 µM
17,C=CC1=C(C(=O)Nc2cccc(C)c2)C(c2ccc(F)cc2)OC1 (stereo unspecified),> 100 µM
18,C=CC1=C(C(=O)Nc2ccccc2OC)C(c2ccc(Cl)c(Cl)c2)OC1 (stereo unspecified),> 100 µM
19,C=CC1=C(C(=O)N2CCN(c3cccc(Cl)c3)CC2)C(c2ccc(OC)cc2)OC1 (stereo unspecified),26.8 µM

# Test system: SW480
# Test: Cytotoxicity against human SW480 cells after 24 hrs by MTT assay
# Format: functional, cell-based
# Settings: SW480, 24 h
# Outline: as §1
row,Structure (SMILES),IC50
1,C=CC1=C(C(=O)N2CCN(c3cccc(Cl)c3Cl)CC2)C(c2ccc(OC)cc2)OC1 (stereo unspecified),29.2 µM
2,C=CC1=C(C(=O)NCc2ccc(Cl)cc2)C(c2ccc(OC)cc2)OC1 (stereo unspecified),> 100 µM
3,C=CC1=C(C(=O)NCCC)C(c2ccc(OC)cc2)OC1 (stereo unspecified),> 100 µM
4,C=CC1=C(C(=O)NCc2ccccc2)C(c2ccc(OC)cc2)OC1 (stereo unspecified),39.5 µM
5,C=CC1=C(C(=O)Nc2ccc(C)cc2)C(c2ccc(F)cc2)OC1 (stereo unspecified),> 100 µM
6,C=CC1=C(C(=O)NCCc2ccccc2F)C(c2ccc(OC)cc2)OC1 (stereo unspecified),> 100 µM
7,COc1cccc2c1C(=O)c1c(O)c3c(c(O)c1C2=O)C[C@@](O)(C(=O)CO)C[C@@H]3O[C@H]1C[C@H](N)[C@H](O)[C@H](C)O1 [DOXORUBICIN],65.2 µM
8,C=CC1=C(C(=O)NCc2ccccc2)C(c2ccc(F)cc2)OC1 (stereo unspecified),> 100 µM
9,C=CC1=C(C(=O)NC2CCCCC2)C(c2ccc(OC)cc2)OC1 (stereo unspecified),> 100 µM
10,C=CC1=C(C(=O)N2CCN(c3ccccc3OC)CC2)C(c2ccc(OC)cc2)OC1 (stereo unspecified),> 100 µM
11,C=CC1=C(C(=O)NCCC)C(c2ccc(OC)c(OC)c2)OC1 (stereo unspecified),> 100 µM
12,C=CC1=C(C(=O)NCCc2cccc(F)c2)C(c2ccc(OC)cc2)OC1 (stereo unspecified),> 100 µM
13,C=CC1=C(C(=O)Nc2ccc(C)cc2)C(c2ccc(OC)cc2)OC1 (stereo unspecified),> 100 µM
14,C=CC1=C(C(=O)O)C(c2ccc(Cl)c(Cl)c2)OC1 (stereo unspecified),> 100 µM
15,C=CC1=C(C(=O)NCc2ccc(C)cc2)C(c2ccc(F)cc2)OC1 (stereo unspecified),> 100 µM
16,C=CC1=C(C(=O)NCc2ccccc2F)C(c2ccc(F)cc2)OC1 (stereo unspecified),> 100 µM
17,C=CC1=C(C(=O)Nc2cccc(C)c2)C(c2ccc(F)cc2)OC1 (stereo unspecified),> 100 µM
18,C=CC1=C(C(=O)Nc2ccccc2OC)C(c2ccc(Cl)c(Cl)c2)OC1 (stereo unspecified),> 100 µM
19,C=CC1=C(C(=O)N2CCN(c3cccc(Cl)c3)CC2)C(c2ccc(OC)cc2)OC1 (stereo unspecified),> 100 µM

# Test system: HeLa
# Test: Cytotoxicity against human HeLa cells after 24 hrs by MTT assay
# Format: functional, cell-based
# Settings: Homo sapiens, HeLa, 24 h; read-out: IC50
# Outline: as §1
row,Structure (SMILES),IC50
1,C=CC1=C(C(=O)N2CCN(c3cccc(Cl)c3Cl)CC2)C(c2ccc(OC)cc2)OC1 (stereo unspecified),4 µM
2,C=CC1=C(C(=O)NCc2ccc(Cl)cc2)C(c2ccc(OC)cc2)OC1 (stereo unspecified),> 100 µM
3,C=CC1=C(C(=O)NCCC)C(c2ccc(OC)cc2)OC1 (stereo unspecified),14 µM
4,C=CC1=C(C(=O)NCc2ccccc2)C(c2ccc(OC)cc2)OC1 (stereo unspecified),> 100 µM
5,C=CC1=C(C(=O)Nc2ccc(C)cc2)C(c2ccc(F)cc2)OC1 (stereo unspecified),> 100 µM
6,C=CC1=C(C(=O)NCCc2ccccc2F)C(c2ccc(OC)cc2)OC1 (stereo unspecified),37.5 µM
7,COc1cccc2c1C(=O)c1c(O)c3c(c(O)c1C2=O)C[C@@](O)(C(=O)CO)C[C@@H]3O[C@H]1C[C@H](N)[C@H](O)[C@H](C)O1 [DOXORUBICIN],1.12 µM
8,C=CC1=C(C(=O)NCc2ccccc2)C(c2ccc(F)cc2)OC1 (stereo unspecified),> 100 µM
9,C=CC1=C(C(=O)NC2CCCCC2)C(c2ccc(OC)cc2)OC1 (stereo unspecified),24.8 µM
10,C=CC1=C(C(=O)N2CCN(c3ccccc3OC)CC2)C(c2ccc(OC)cc2)OC1 (stereo unspecified),> 100 µM
11,C=CC1=C(C(=O)NCCC)C(c2ccc(OC)c(OC)c2)OC1 (stereo unspecified),> 100 µM
12,C=CC1=C(C(=O)NCCc2cccc(F)c2)C(c2ccc(OC)cc2)OC1 (stereo unspecified),31.4 µM
13,C=CC1=C(C(=O)Nc2ccc(C)cc2)C(c2ccc(OC)cc2)OC1 (stereo unspecified),> 100 µM
14,C=CC1=C(C(=O)O)C(c2ccc(Cl)c(Cl)c2)OC1 (stereo unspecified),10.3 µM
15,C=CC1=C(C(=O)NCc2ccc(C)cc2)C(c2ccc(F)cc2)OC1 (stereo unspecified),> 100 µM
16,C=CC1=C(C(=O)NCc2ccccc2F)C(c2ccc(F)cc2)OC1 (stereo unspecified),> 100 µM
17,C=CC1=C(C(=O)Nc2ccccc2OC)C(c2ccc(Cl)c(Cl)c2)OC1 (stereo unspecified),> 100 µM
18,C=CC1=C(C(=O)N2CCN(c3cccc(Cl)c3)CC2)C(c2ccc(OC)cc2)OC1 (stereo unspecified),> 100 µM

# Same assay, conditions: hela
row,Structure (SMILES),IC50
1,C=CC1=C(C(=O)Nc2cccc(C)c2)C(c2ccc(F)cc2)OC1 (stereo unspecified),Not Active
